According to article PMC11348603 (BMC Pharmacology & Toxicology, 2024):
Read-outs that look alike come from different tables or passages of the source.

Assays:
[1] = cited from earlier work
[2] = cited from earlier work; remark: listed apart in the source
[3] = Reported food effect study in Caucasian population; assay type: in vivo, healthy Caucasian subjects; conditions: average of the 40 mg and 120 mg group, observed data of ref 22
[4] = Population pharmacokinetic analysis; assay type: in vivo, healthy Chinese adult volunteers
How it was run: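 Pooled plasma data from 128 subjects were fitted by SAEM with a two-compartment model: first-order elimination, two deposit absorption compartments, lag times. Parameters were log-normal with exponential IIV, and proportional, additive and combined residual errors were tested. Stepwise covariate search used p<0.05 forward and p<0.01 backward. Sex, age, WT and BMI were tested on CL/F and volume. Food (0 fasted, 1 fed) was tested on absorption parameters. Evaluation used AIC, OFV, GOF, VPC (1000 simulations) and NPDE.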

[5] = assay type: in vivo, healthy Chinese adult volunteers; conditions: for subjects whose concentration-time curves displayed multiple peaks: fasting state
How it was run: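 Two open-label BE studies in healthy Chinese adults, each giving one reference tablet dose (20 mg or 80 mg) with 240 mL water. Subjects either fasted ≥10 h pre-dose or ate a high-fat, high-calorie meal (800–1000 kcal) within 30 min of dosing. Blood was drawn from 30 min pre-dose to 48 h post-dose. Plasma was separated at 3000 rpm, stored at −70 °C, and assayed by LC-MS/MS. Cmax, tmax and AUCs came from non-compartmental analysis.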

[6] = humans, cited from earlier work
[7] = parameters: species or system healthy Caucasian subjects; conditions: Caucasian
How it was run: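 Monte Carlo simulation from the final Chinese-population model, with CL/F raised and relative bioavailability lowered per earlier published race covariate estimates. The 24 simulated Caucasian subjects had demographics matching a reported food-effect study.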

[8] = fractional difference of race, relative to Chinese model; cited from earlier work
[9] = cited from earlier work; remark: listed apart in the source
[10] = fasted, average of the 40 mg and 120 mg group

For `Cc1nc(-c2ccc(OCC(C)C)c(C#N)c2)sc1C(=O)O` [febuxostat, 2-[3-cyano-4-(2-methylpropoxy)phenyl]-4-methylthiazole-5-carboxylic acid], the solubility in methanol ([1]; methanol) is given as “slightly soluble”, the solubility in water ([1]; water) is given as “practically insoluble” and the “CL/F estimate for healthy Australian subjects” value [2] is given as 6.91 L/h. The “fed/fasted ratio of observed mean AUC” value [3] was 0.83, the “fed/fasted ratio of observed mean Cmax” value [3] was 0.60 and the “fed/fasted ratio of observed mean Tmax” value [3] was 1.87. For the same compound, the “estimated CL/F for healthy Chinese subjects” value ([4]; PopPK final model) was 6.14 L/h, the “CL/F, final model estimate (RSE%)” value ([4]; apparent clearance) was 6.14 (2.26) L∙h^−1 and the “Vc/F, final model estimate (RSE%)” value ([4]; apparent distribution volume of central compartment) was 10.38 (2.07) L. The “Vp/F, final model estimate (RSE%)” value ([4]; apparent distribution volume of peripheral compartment) was 10.22 (3.21) L, the “WT_Vc/F, final model estimate (RSE%)” value ([4]; covariate coefficient of body weight on Vc/F) was 0.58 (27.9) and the “WT_Vp/F, final model estimate (RSE%)” value ([4]; covariate coefficient of body weight on Vp/F) was 1.15 (22.5). For the same compound, the “Food_Tlag1, final model estimate (RSE%)” value ([4]; covariate coefficient of fed state on Tlag1) was 0.73 (18.2), the “Food_ka1, final model estimate (RSE%)” value ([4]; covariate coefficient of fed state on ka1) was −2.04 (8) and the “Food_ka2, final model estimate (RSE%)” value ([4]; covariate coefficient of fed state on ka2) was −1.08 (19.9). The “reduction of ka1 by food” value ([4]; fed vs fasted, final model) was 87%, the “reduction of ka2 by food” value ([4]; fed vs fasted, final model) was 66% and the “ka1, final model estimate (RSE%)” value ([4]; first-order absorption rate constant of first depot, fasted state) was 4.02 (11.4) h^−1. For the same compound, the “ka2, final model estimate (RSE%)” value ([4]; first-order absorption rate constant of second depot, fasted state) was 4.34 (15.6) h^−1, the “F1, final model estimate (RSE%)” value ([4]; fraction of absorbed febuxostat from first depot) was 0.51 (3.7) and the “Q/F, final model estimate (RSE%)” value ([4]; in vivo) was 1.93 (4.25) L∙h^−1. The “Tlag1, final model estimate (RSE%)” value ([4]; lag time of first depot, fasted state) was 0.22 (8.93) h, the “Tlag2, final model estimate (RSE%)” value ([4]; lag time of second depot) was 0.92 (7.63) h and the “Cmax (mean ± SD)” value ([5]; 20 mg single oral dose, fasting (n=36), plasma) was 1091 ± 301.0 ng/mL. For the same compound, the “subjects whose concentration-time curves displayed multiple peaks” value ([5]; 20 mg, may be overestimated) was “approximately 75.0%”, the “Tmax (median, range)” value ([5]; 80 mg single oral dose, fed (n=30), plasma) was 1.75 (0.75, 4.00) h and the “subjects whose concentration-time curves displayed multiple peaks” value ([5]; 80 mg, may be overestimated) was ~80.6%. The “curves showing multiple peaks” value ([5]; fed study, may be overestimated) was “about 40%”, the Tmax ([5]; human, plasma, po, 20 mg) was 1.25 h and the “extent of metabolism by glucuronidation” value [6] was “up to 40%”. The “time to reach maximum plasma concentrations (Cmax)” value ([6]; oral administration, fasting condition) was 0.5 ~ 1.5 h, the “predicted fed/fasted ratio of AUC” value ([7]; simulated) was 1.02 and the “predicted fed/fasted ratio of Cmax” value ([7]; simulated) was 0.68. For the same compound, the “predicted fed/fasted ratio of Tmax” value ([7]; simulated) was 1.53, the “ratio of mean predicted and observed AUC” value [7, 10] was 0.92 and the “ratio of mean predicted and observed Cmax” value [7, 10] was 0.81. For the same compound, the “ratio of mean predicted and observed Tmax” value [7, 10] was 1.41, the “ratio (predicted/observed) of AUC” value ([7]; fed state) was 1.13 and the “ratio (predicted/observed) of Cmax” value ([7]; fed state) was 0.92. For the same compound, the “ratio (predicted/observed) of Tmax” value ([7]; fed state) was 1.13, the “decrease of bioavailability applied for Caucasian subjects” value [8] was 46% and the “CL/F reported by Rekić et al.” value [9] was 14.58 L/h.
